Experimental findings from ChEMBL document CHEMBL1124035, “1-Amino-substituted 4-methyl-5H-pyrido[4,3-b]indoles (gamma-carbolines) as tricyclic analogues of ellipticines: a new class of antineoplastic agents” (1988) are described below.

The test system of assay [1] is Mus musculus. Put plainly: Survivors at day 60 when a dose of 2.5 mg/kg to B16 melanoma infected when tested in 10 mice. It is filed as functional.
Assay [2] concerns Mus musculus. Put plainly: Survivors at day 60 when a dose of 10 mg/kg to B16 melanoma infected when tested in 10 mice. It is filed as functional.
Assay [3] has as its system Mus musculus. Description: Weight change in g when a dose of 10 mg/kg administered intraperitoneally to P388 leukemia infected mice. The settings on record: route intraperitoneal. The assay is classed as functional. A digest of the protocol: (§1)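 P388 model with a single ip dose. Mice (10 per group) were inoculated ip at D0 with 10^6 P388 cells and given one ip drug dose at D1. Body-weight change (g), median survival day, T/C and survivors at D30 were recorded.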

Assay [4] deals with Mus musculus. Description: Weight change in g when a dose of 20 mg/kg administered intraperitoneally to P388 leukemia infected mice. The assay is classed as functional. The settings on record: route intraperitoneal. An outline of the steps:
as §1

Assay [5] concerns Mus musculus. Description: Survivors at day 30 when a dose of 10 mg/kg administered to P388 leukemia infected when tested in 10 mice. The assay is classed as functional. A digest of the protocol:
(§2)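 P388 leukaemia in CDF1 hybrid mice, 10 per group. At D0, 10^6 viable cells were inoculated ip, followed by a single ip dose of drug in distilled water on D1. Weight change, median survival day, T/C (treated/control median survival × 100) and survivors at D30 were recorded. Controls were 20 mice.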

Assay [6] deals with Mus musculus. Description: Survivors at day 30 when a dose of 100 mg/kg administered intravenously to P388 (iv) to L1210 leukemia mice model. The assay is classed as functional.
Assay [7] relates to Mus musculus. Description: Survivors at day D38 when a dose of 50 mg/kg administered intravenously to C38 adenocarcinoma mice model on D1 when tested in 10 mice. It is filed as functional. Particulars: route intravenous. A digest of the protocol: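 Hybrid BDF1 mice, 10 per test, were implanted sc with a standard 3-mm³ fragment of C38 colon adenocarcinoma. Drug was given iv either on D1 alone or on D2 and D9. Animals were followed per NCI (Geran) protocol.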

In assay [8] the test system is Mus musculus. Put plainly: Median survival day of B16 melanoma infected mice, when a dose of 2.5 mg/kg administered intraperitoneally. Particulars: route intraperitoneal. The assay is classed as functional. A digest of the protocol:
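B16 melanoma in hybrid BD F1 mice. At D0 each mouse was inoculated ip with 0.5 mL of homogenate made from 1 g of tumour in 10 mL of physiological serum. Compounds were given ip daily at the stated doses for 9 days (D1-9), with cis-platinum 0.5 mg/kg under the same schedule as positive control.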

Assay [9] deals with Mus musculus. Put plainly: Survivors at day 60 when a dose of 1.25 mg/kg to B16 melanoma infected when tested in 10 mice. It is filed as functional.
In assay [10] the test system is Mus musculus. Description: Antitumor activity against L1210 cells at a dose of 20 mg/kg administered intravenously to mice. It is filed as functional. The settings on record: route intravenous. A digest of the protocol: (§3)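 P388 (10^6 cells) or L1210 (10^5 cells) leukemia was inoculated ip in mice at D0, followed by a single iv drug treatment on D1. Weight change was recorded. T/C % = median survival day of treated / controls × 100; survivors noted at D30; 10-15 mice per group.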

In assay [11] the test system is Mus musculus. Put plainly: Median survival day in P388 cell line when a dose of 20 mg/kg administered intraperitoneally to mice. It is filed as functional. The settings on record: route intraperitoneal. An outline of the steps:
as §2

Assay [12] has as its system Mus musculus. Put plainly: Antitumor activity against C38 adenocarcinoma model at a dose of 25 mg/kg administered intravenously in mice; tumor volume at D38 (T/C). It is filed as functional. Particulars: route intravenous. An outline of the steps: (§4)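 Hybrid BD F1 mice, 10 per group, were implanted sc with a standard 3-mm3 C38 colon adenocarcinoma fragment. Drugs were given iv at the stated doses on D1 or on D2 + D9. Read-out was tumor size in treated versus control mice (T/C) at the day stated.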

Assay [13] deals with Mus musculus. Put plainly: Weight change in g when a dose of 2.5 mg/kg administered intraperitoneally to B16 melanoma infected mice. The settings on record: route intraperitoneal. The assay is classed as functional. An outline of the steps: (§5)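 Hybrid BDF1 mice were inoculated ip at D0 with 0.5 mL of B16 melanoma homogenate (1 g tumor in 10 mL physiological serum). Drug was given ip daily on days 1-9, with cis-platinum 0.5 mg/kg as positive control on the same schedule.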

Assay [14] has as its system Mus musculus. Description: Antitumor activity against P388 leukemia in intraperitoneally for 5 days. The assay is classed as functional. A digest of the protocol:
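CDF1 hybrid male or female mice, 10 per group, were inoculated ip with 10^6 viable P388 cells on day 0. Drugs in distilled water were given ip (0.1 mL/10 g body weight) daily D1-5. Vehicle, 5-fluorouracil and BD 84 were given the same way. T/C = median survival day of treated / controls × 100; T/C > 128% was significant; cures counted at D60.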

In assay [15] the test system is Mus musculus. Description: Antitumor activity against B16 melanoma cells at a dose of 20 mg/kg administered intraperitoneally to mice. The assay is classed as functional. The settings on record: route intraperitoneal. An outline of the steps:
(§6)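 Hybrid BD F1 mice were inoculated ip at D0 with 0.5 mL of B16 melanoma homogenate (1 g tumor in 10 mL physiological serum). Drugs were given ip daily D1-9. Cisplatin 0.5 mg/kg was the positive control under the same schedule.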

In assay [16] the test system is Mus musculus. Put plainly: Survivors at day 60 when a dose of 30 mg/kg to B16 melanoma infected mice; 0/10. The assay is classed as functional.
Assay [17] relates to Mus musculus. Put plainly: Weight change in g when a dose of 30 mg/kg administered intraperitoneally to mice. It is filed as functional. The settings on record: route intraperitoneal.
For assay [18], the system named is Mus musculus. Put plainly: Antitumor activity against B16 melanoma cells at a dose of 30 mg/kg administered intraperitoneally to mice. The assay is classed as functional. Particulars: route intraperitoneal. An outline of the steps: as §6
The subject of assay [19] is Mus musculus. Description: Weight change in g when a dose of 10 mg/kg administered intraperitoneally in B-16 melanoma infected mice. It is filed as functional. The settings on record: route intraperitoneal. An outline of the steps: as §5
In assay [20] the test system is Mus musculus. Description: Weight change in g when a dose of 80 mg/kg administered intraperitoneally to P388 leukemia model. Particulars: route intraperitoneal.
Assay [21] concerns Mus musculus. Description: Survivors at day 60 when a dose of 2.5 mg/kg to B16 melanoma infected mice; 0/10. The assay is classed as functional.
Assay [22] deals with Mus musculus. Put plainly: Survivors at day 60 when a dose of 20 mg/kg to B16 melanoma infected mice; 5/10. It is filed as functional.
Assay [23] concerns Mus musculus. Put plainly: Survivors at day 30 when a dose of 50 mg/kg administered intravenously to P388 leukemia mice model; 0/10. The assay is classed as functional. Particulars: route intravenous.
Assay [24] has as its system Mus musculus. Put plainly: Antitumor activity against C38 adenocarcinoma cells at a dose of 50 mg/kg administered intravenously to mice; tumor volume at D32 (T/C). It is filed as functional, MC-38. Particulars: route intravenous. An outline of the steps:
as §4

Assay [25] concerns Mus musculus. Put plainly: Antitumor activity against C38 adenocarcinoma cells at a dose of 75 mg/kg administered intravenously to mice; tumor volume at D32 (T/C). It is filed as functional, MC-38. Particulars: route intravenous. A digest of the protocol: as §4
In assay [26] the test system is Mus musculus. Put plainly: Antitumor activity against P388 cells at a dose of 40 mg/kg administered intraperitoneally to P388 leukemia model. It is filed as functional. Particulars: route intraperitoneal. An outline of the steps:
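Mice were inoculated ip with 10^6 P388 leukemia cells at D0, then given a single ip drug dose on D1. Weight change was recorded. T/C % = median survival day of treated / controls × 100; survivors counted at D30; 10 mice per dose group, 20 controls.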

For assay [27], the system named is Mus musculus. Put plainly: Antitumor activity against L1210 cells at a dose of 40 mg/kg administered intravenously to mice. It is filed as functional. The settings on record: route intravenous. A digest of the protocol: as §3
In assay [28] the test system is Mus musculus. Description: In vivo toxicity test on P388 cells at a dose of 50 mg/kg administered intravenously to P388 leukemia mice model. The settings on record: route intravenous. It is filed as functional. An outline of the steps: (§7)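 Mice (10 per group) were inoculated ip at D0 with 10^6 P388 leukemia cells and given a single iv dose at D1. Read-outs were weight change (g), median survival day, T/C % versus controls and survivors at D30.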

Assay [29] deals with Mus musculus. Description: Weight change in g when a dose of 100 mg/kg intravenous administration to P388 leukemia mice model. It is filed as functional. An outline of the steps:
as §7

For assay [30], the system named is Mus musculus. Put plainly: Antitumor activity against L1210 leukemia mice model at a dose of 20 mg/kg administered intravenously. The settings on record: route intravenous. It is filed as functional. An outline of the steps:
as §3

The term T/C denotes the ratio of treated to control.

For the molecule `Cc1cnc(NCCCN(C)C)c2c3cc(O)ccc3n(C)c12`, the Survivors in assay [1] is 0; in assay [2], 0; in assay [5] it was 1; in assay [6], 4; in [7], 10; in [9], 0. Also, the results for the Weight change in [3], in [4] and in assay [13] were -1.4 g, -2.5 g and 0.1 g, respectively. Further, the Median survival day in assay [8] is reported as 32.6; in assay [11], 18.75. Also, the figures for the T/C in assay [10] and in assay [14] were 157% and “Toxic”, respectively. The molecule further gave a Tumor volume in [12] of 0%.

As for `CCN(CC)CCCNc1[nH]cc(C)c2nc3ccc(O)cc3c1-2`, the figures for the T/C in [15] and in assay [18] were 211% and 33%, respectively. Moreover, the Survivors in assay [16] was 0; in assay [21], 0; in assay [22], 5. For the same molecule, the values for the Weight change in [17], in [19] and in assay [20] were -1 g, 1.6 g and -1.7 g, respectively.

Take `CCN(CC)CCCNc1ncc(C)c2c1c1cc(O)ccc1n2C`: in assay [23], the Survivors is recorded as 0. Besides, the results for the Tumor volume in assay [24] and in assay [25] were 18% and 13%, respectively. Further, the T/C in [26] was determined as 202%; in [27] it was 149%; in [28], 174%; in assay [30], 132%. The Weight change in [29] was -1.6 g.
